Calls of active or inactive are those of the source. No cut-off for these calls is given here.
How the values were obtained:
[1] = test system: CCRF-CEM; assay: Antiproliferative activity against human CEM cells after 72 hrs by trypan blue assay; assay type: functional, cell-based
Procedure, shortened: (§1)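 Cells kept in RPMI-1640 with 10% heat-inactivated fetal calf serum, penicillin and streptomycin, 5% CO2, 37 °C, used in exponential growth. 1 × 10⁵ cells per well exposed to compound at 0.001–10 µM at 37 °C (48 h in methods, 72 h in table footnotes). Viability by Trypan blue versus untreated controls. IC50 by nonlinear regression, duplicate, three repeats.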

[2] = test system: DU-145; assay: Antiproliferative activity against human DU145 cells after 72 hrs by trypan blue assay; assay type: functional, cell-based; settings: DU-145, 72 h; procedure, shortened: as §1
[3] = test system: CCRF-CEM; assay: Cell cycle arrest in human CEM cells assessed as accumulation at G2/M phase at 0.22 uM after 4 to 24 hrs by flow cytometry; assay type: functional, cell-based
Procedure, shortened: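 CEM cells exposed to 0.22 µM compound or left untreated for 4, 12 or 24 h. Fixed in 70% ethanol for at least 12 h at 4 °C, then RNase A 50 µg/mL at 37 °C for 30 min and propidium iodide 50 µg/mL final at 4 °C for 30 min. At least 10⁴ events read by flow cytometry for DNA profile.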

[4] = test system: Bel-7402; assay: Antiproliferative activity against human Bel7402 cells after 72 hrs by trypan blue assay; assay type: functional, cell-based; settings: Bel-7402, 72 h; procedure, shortened: as §1
[5] = test system: Bel-7402; assay: Antitumor activity against human Bel7402 cells xenografted BALB/c mouse assessed as inhibition of tumor growth at 10 mg/kg, ip q2d after 25 days relative to control; assay type: functional; settings: Bel-7402, ip, 600 h, route intraperitoneal
Procedure, shortened: (§2)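 Male Balb/c nude mice (16-20 g, 6-7 weeks) given sc Bel-7402 cells, 5 × 10⁶ per mouse, on the back. Six injections q2d. Tumor volume measured weekly by calipers = length × width² × 0.52. Body weight recorded before and after treatment.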

[6] = Antiproliferative activity against human MIA cells after 72 hrs by trypan blue assay; assay type: functional, cell-based; procedure, shortened: as §1
[7] = test system: CCRF-CEM; assay: Induction of apoptosis in human CEM cells assessed as Bcl2 phosphorylation at 0.014 to 0.27 uM after 12 to 24 hrs by Western blot; assay type: functional, cell-based
Procedure, shortened: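 CEM cells exposed to 0.014–0.27 µM for 12 or 24 h, then lysed in Tris-HCl pH 7.4 buffer with detergents and protease/phosphatase inhibitors. Equal lysate run on 10% SDS-PAGE and transferred to PVDF. Blocked in 5% milk/TBST, probed with anti-Bcl-2 monoclonal and HRP secondary, detected by ECL; phosphorylated Bcl-2 seen as a separate band.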

[8] = test system: Bel-7402; assay: Antitumor activity against human Bel7402 cells xenografted BALB/c mouse assessed as inhibition of tumor growth at 5 mg/kg, ip q2d after 25 days relative to control; assay type: functional; settings: Bel-7402, ip, 600 h, route intraperitoneal; procedure, shortened: as §2
[9] = test system: LoVo; assay: Antiproliferative activity against human LOVO cells after 72 hrs by trypan blue assay; assay type: functional, cell-based; procedure, shortened: as §1
[10] = test system: MCF7; assay: Antiproliferative activity against human MCF7 cells after 72 hrs by trypan blue assay; assay type: functional, cell-based; settings: MCF7, 72 h; procedure, shortened: as §1
[11] = Antiproliferative activity against human DND1A cells after 72 hrs by trypan blue assay; assay type: functional, cell-based; procedure, shortened: as §1
[12] = test system: CCRF-CEM; assay: Cell cycle arrest in human CEM cells assessed as morphological changes at 0.014 uM after 24 hrs by Giemsa staining
[13] = Inhibition of beta tubulin polymerization at 1 uM
[14] = Inhibition of beta tubulin polymerization
[15] = test system: Daudi; assay: Antiproliferative activity against human Daudi cells after 72 hrs by trypan blue assay; assay type: functional, cell-based; procedure, shortened: as §1
[16] = test system: PC-3; assay: Antiproliferative activity against human PC3 cells after 72 hrs by trypan blue assay; assay type: functional, cell-based; settings: PC-3, 72 h; procedure, shortened: as §1
[17] = test system: Bel-7402; assay: Antitumor activity against human Bel7402 cells xenografted ip dosed BALB/c mouse assessed as inhibition of tumor growth after 25 days relative to control; assay type: functional; settings: Bel-7402, ip, 600 h
Procedure, shortened: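 Male Balb/c nude mice (16-20 g, 6-7 weeks) given sc Bel-7402 cells (5 × 10⁶/mouse) on the back. On day 12 they were randomized (5/group) to solvent control or 5 or 10 mg/kg ip, six doses q2d. Tumors were measured weekly by caliper, volume = length × width² × 0.52. Inhibition was taken versus solvent-treated controls on day 25 post-treatment.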

[18] = test system: Mus musculus; assay: Toxicity in human Bel7402 cells xenografted BALB/c mouse assessed as body weight at 10 mg/kg, ip q2d after 25 days relative to control; assay type: organism-based, Bel-7402; set-up: dose 10 mg/kg, route intraperitoneal; settings: in vivo, 600 h; procedure, shortened: as §2
[19] = test system: CCRF-CEM; assay: Cell cycle arrest in human CEM cells assessed as accumulation at M phase at <0.01 uM after 12 hrs by flow cytometry; assay type: functional
[20] = Inhibition of beta tubulin polymerization at 20 uM

Row | IC50 [1] | SMILES | also measured
1 | 1.53 µM | NC(=O)NC(=O)c1cc(NC(=O)CBr)cc([N+](=O)[O-])c1 | –
2 | > 20 µM | NC(=O)NC(=O)c1ccc(O)c(NC(=O)CCl)c1 | –
3 | > 20 µM | Cc1ccc(NC(=O)C(C)Br)cc1C(=O)NC(N)=O (stereo not given) | –
4 | 1.16 µM | NC(=O)NC(=O)c1cc(NC(=O)CBr)ccc1Br | –
5 | 1.58 µM | CC(Br)C(=O)Nc1cc(C(=O)NC(N)=O)cc([N+](=O)[O-])c1 (stereo not given) | –
6 | > 20 µM | COc1ccc(C(=O)NC(N)=O)cc1NC(=O)C(C)Cl (stereo not given) | –
7 | > 20 µM | NC(=O)NC(=O)c1ccc(F)c(NC(=O)CCl)c1 | –
8 | > 20 µM | CC(Cl)C(=O)Nc1cc(C(=O)NC(N)=O)ccc1Cl (stereo not given) | –
9 | 3.94 µM | CC(Br)C(=O)Nc1cc(C(=O)NC(N)=O)cs1 (stereo not given) | –
10 | 3.36 µM | Cc1ccc(C(=O)NC(N)=O)cc1NC(=O)CCl | –
11 | 4.76 µM | Cc1ccc(NC(=O)CBr)cc1C(=O)NC(N)=O | –
12 | – | CC(=O)O[C@H]1C(=O)[C@@]2(C)[C@H]([C@H](OC(=O)c3ccccc3)[C@]3(O)C[C@H](OC(=O)[C@H](O)[C@@H](NC(=O)c4ccccc4)c4ccccc4)C(C)=C1C3(C)C)[C@]1(OC(C)=O)CO[C@@H]1C[C@@H]2O | Activity [20]: inactive
13 | < 0.01 µM | NC(=O)NC(=O)c1cc(NC(=O)CBr)ccc1F | inhibition in vivo at 10 mg/kg [5]: 52%; inhibition in vivo at 5 mg/kg [8]: 37%; IC50 [10]: 0.08 µM; IC50 [15]: 0.015 µM; Activity [18]: 18.6 g; Activity [19]: 31.3%
14 | 0.52 µM | CC(Br)C(=O)Nc1ccc(F)c(C(=O)NC(N)=O)c1 (stereo not given) | –
15 | 7.63 µM | CC(Br)C(=O)Nc1ccc(Br)c(C(=O)NC(N)=O)c1 (stereo not given) | –
16 | 7.68 µM | NC(=O)NC(=O)c1cc(NC(=O)CCl)ccc1F | –
17 | 20 µM | Cc1ccc(NC(=O)CI)cc1C(=O)NC(N)=O | –
18 | 2.7 µM | Cc1c(NC(=O)CCl)cccc1C(=O)NC(N)=O | –
19 | 0.54 µM | NC(=O)NC(=O)c1cc(NC(=O)CBr)ccc1Cl | –
20 | 1.47 µM | C[C@@H](Br)C(=O)Nc1cccc(C(=O)NC(N)=O)c1 | –
21 | 4.05 µM | NC(=O)NC(=O)c1ccc(NC(=O)CBr)o1 | –
22 | > 20 µM | Cc1ccc(C(=O)NC(N)=O)cc1NC(=O)C(C)Cl (stereo not given) | –
23 | 4.28 µM | Cc1ccc(C(=O)NC(N)=O)cc1NC(=O)CBr | –
24 | 3.36 µM | Cc1ccc(C(=O)NC(N)=O)cc1NC(=O)C(C)Br (stereo not given) | –

Row | IC50 [1] | SMILES | also measured
25 | 2.44 µM | NC(=O)NC(=O)c1cc(NC(=O)CCl)ccc1Cl | –
26 | 2.55 µM | CC(Br)C(=O)Nc1ccc(Cl)c(C(=O)NC(N)=O)c1 (stereo not given) | –
27 | > 20 µM | Cc1c(NC(=O)C(C)Cl)cccc1C(=O)NC(N)=O (stereo not given) | –
28 | 0.48 µM | Cc1c(NC(=O)C(C)Br)cccc1C(=O)NC(N)=O (stereo not given) | –
29 | > 20 µM | COc1ccc(C(=O)NC(N)=O)cc1NC(=O)CCl | –
30 | 2.7 µM | COC(=O)c1cc(NC(=O)C(C)Br)cc(C(=O)NC(N)=O)c1 (stereo not given) | –
31 | 3.13 µM | CC(Br)C(=O)Nc1cc(C(=O)NC(N)=O)ccc1F (stereo not given) | –
32 | 1.57 µM | COc1ccc(NC(=O)CBr)cc1C(=O)NC(N)=O | –
33 | 1.3 µM | COC(=O)c1cc(NC(=O)CBr)cc(C(=O)NC(N)=O)c1 | –
34 | 2.29 µM | NC(=O)NC(=O)c1ccc(F)c(NC(=O)CBr)c1 | –
35 | 16.6 µM | NC(=O)NC(=O)c1ccc(NC(=O)CCl)o1 | –
36 | 2.91 µM | NC(=O)NC(=O)c1ccc(Cl)c(NC(=O)CBr)c1 | –
37 | 9.8 µM | CC(Br)C(=O)Nc1cc(C(=O)NC(N)=O)ccc1Cl (stereo not given) | –
38 | 1.47 µM | C[C@H](Br)C(=O)Nc1cccc(C(=O)NC(N)=O)c1 | –
39 | 1.13 µM | NC(=O)NC(=O)c1csc(NC(=O)CBr)c1 | –
40 | 1.71 µM | Cc1c(NC(=O)CBr)cccc1C(=O)NC(N)=O | –
41 | 9.44 µM | CC(Br)C(=O)Nc1ccc(C(=O)NC(N)=O)o1 (stereo not given) | –
42 | 1.88 µM | COc1ccc(C(=O)NC(N)=O)cc1NC(=O)CBr | –
43 | > 20 µM | NC(=O)NC(=O)c1ccc(O)c(NC(=O)CBr)c1 | –
44 | – | CC[C@]1(O)C[C@H]2CN(CCc3c([nH]c4ccccc34)[C@@](C(=O)OC)(c3cc4c(cc3OC)N(C=O)[C@H]3[C@@](O)(C(=O)OC)[C@H](OC(C)=O)[C@]5(CC)C=CCN6CC[C@]43[C@@H]65)C2)C1 | Activity [20]: Active
45 | > 20 µM | COc1ccc(C(=O)NC(N)=O)cc1NC(=O)C(C)Br (stereo not given) | –
46 | 15.9 µM | NC(=O)NC(=O)c1ccc(Cl)c(NC(=O)CCl)c1 | –
47 | 1.91 µM | COC(=O)c1cc(NC(=O)CI)cc(C(=O)NC(N)=O)c1 | –

Row | SMILES | IC50 [1] | also measured
48 | NC(=O)NC(=O)c1cc(NC(=O)CI)ccc1F | < 0.01 µM | IC50 [2]: 0.22 µM; Activity [3]: Active; IC50 [4]: 0.16 µM; inhibition in vivo at 10 mg/kg [5]: 86%; IC50 [6]: 0.054 µM; Activity [7]: Active; inhibition in vivo at 5 mg/kg [8]: 62%; IC50 [9]: 0.19 µM; IC50 [10]: < 0.01 µM; IC50 [11]: 0.02 µM; Activity [12]: Active; Activity [13]: Active; IC50 [14]: 0.71 µM; IC50 [15]: < 0.01 µM; IC50 [16]: 0.19 µM; LD50 [17]: 38.8 mg/kg; Activity [18]: 21.6 g; Activity [19]: 37.6%
49 | NC(=O)NC(=O)c1cccc(NC(=O)CI)c1 | < 0.01 µM | inhibition in vivo at 10 mg/kg [5]: 57%; LD50 [17]: 31 mg/kg
